Only some compounds are listed: those with a hit (about 2.5% of all), similar ones and a draw of the others.
miR-122 sensor = blocks miR-122 activity in Huh7 sensor cells; Huh7 miR-122 Renilla luciferase sensor, 48 h; neutral wells = 0, positive control = 100; activation (reporter increase), % at 12.5 µM; hit rate 0.3% among 340,000; AID 602342;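 active = mean replicate activation score at least 90 and every replicate individually at or above 90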;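 note: higher luciferase means less miR-122 activity so hits act as miR-122 inhibitors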
S100A4 MyoIIA = inhibitors of human S100A4 binding to myosin IIA peptide; hit rate 0.14% among 360,000; inhibition, % at 10.7 µM; S100A4/TAMRA-MyoIIA peptide fluorescence polarization; AID 652163; P26447;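 active = mean inhibition of at least 70% across replicates, with every replicate also reaching that level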
Target sequence (P26447 whole entry, looked up): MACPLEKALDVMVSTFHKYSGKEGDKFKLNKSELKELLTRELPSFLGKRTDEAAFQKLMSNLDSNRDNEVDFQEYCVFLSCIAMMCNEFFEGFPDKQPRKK
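Material: S100A4 monomer protein / Buffer or medium: 50 mM HEPES pH 7.2, 10 mM CaCl2, 100 mM KCl / Times: 5 min incubation before reading / Benchmarks: neutral control DMSO, positive control TFP / Reagent: labelled myosin peptide probe, 5 nM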
SIRT5 inh = blocks human SIRT5 desuccinylation of peptide; Q9NXA8; Purified SirT5, succinyl-peptide AMC, trypsin-coupled fluorescence; inhibition, % at 15 µM; hit rate 1.1% among 330,000; in the data active = inhibition above about 15%
E-selectin induc = E-selectin induction on HUVECs | hit rate 0.37% among 260,000 | activation, % at 7.58 µM | P16581 | HUVEC E-selectin immunofluorescence imaging; normalized: neutral wells 0, TNF-alpha wells 100;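 active = mean E-selectin-positive cell signal at least 10% of the positive control, reached in at least 60% of replicates, without over 20% cell loss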
Target sequence (P16581 whole entry, looked up): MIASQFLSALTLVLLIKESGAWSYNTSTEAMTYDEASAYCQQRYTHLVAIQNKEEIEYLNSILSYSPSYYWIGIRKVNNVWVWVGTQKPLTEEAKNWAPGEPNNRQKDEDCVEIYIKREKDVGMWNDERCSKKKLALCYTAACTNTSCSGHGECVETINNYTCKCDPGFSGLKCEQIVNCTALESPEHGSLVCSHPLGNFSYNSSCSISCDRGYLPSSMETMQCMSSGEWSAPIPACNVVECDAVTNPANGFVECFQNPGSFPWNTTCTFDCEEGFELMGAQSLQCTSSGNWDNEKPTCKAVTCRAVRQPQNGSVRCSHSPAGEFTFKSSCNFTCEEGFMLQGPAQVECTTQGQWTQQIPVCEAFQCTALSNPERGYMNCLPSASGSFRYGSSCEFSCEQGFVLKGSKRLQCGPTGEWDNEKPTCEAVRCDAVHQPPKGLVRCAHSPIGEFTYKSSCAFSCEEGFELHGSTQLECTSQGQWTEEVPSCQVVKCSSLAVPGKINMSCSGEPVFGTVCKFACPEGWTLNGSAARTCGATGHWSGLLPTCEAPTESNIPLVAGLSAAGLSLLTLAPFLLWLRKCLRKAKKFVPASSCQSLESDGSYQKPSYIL
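System: HUVEC / Compound: single concentration / Signal: immunofluorescence imaging / Read-out: percent E-selectin-positive cells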
FGF22 binding = binders of recombinant human FGF22 by thermal shift; Q9HCT0; activity (Tm shift, normalised), % at 9.99 µM; AID 651658; SYPRO orange fluorescence; percent of sucrose octasulfate shift, DMSO zero; hit rate 1.5% among 340,000;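 active = mean Tm shift, scaled 0 neutral to 100 positive control, at about 1.3% or above, every replicate too, limit read from the data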
Of the large screens only hits and unclear results are named; the others gave an inactive call; ! = repeats disagree; [ ] = remark or other dose.

C[C@@H]1CCCCO[C@@H](CN(C)Cc2ccc(C(F)(F)F)cc2)[C@@H](C)CN([C@H](C)CO)C(=O)c2cc(NC(=O)CCC(F)(F)F)ccc2O1	none
O=C(O)c1cccc([N+](=O)[O-])c1C(=O)Nc1nc2ccccc2s1	FGF22 binding 43
Cc1cc(=O)c2ccccc2n1Cc1ccccc1	FGF22 binding 44 (no result: miR-122 sensor, E-selectin induc)
c1coc(-c2nnc(-c3ccco3)nn2)c1	SIRT5 inh 18 (no result: E-selectin induc)
COc1cccc(-c2ccc(C3[C@H]4CNC[C@@H]3N4Cc3ccc(F)cc3)cc2)c1 (some centres undefined)	none (no result: miR-122 sensor, FGF22 binding)
CCCNC(=O)N1[C@H](CO)[C@@H]2c3ccccc3N(C(=O)c3ccc(F)cc3)C[C@@H]21	S100A4 MyoIIA 124
COc1ccc(-c2ccc3c(c2)O[C@H](CN(C)Cc2cccnc2)[C@@H](C)CN([C@H](C)CO)S3(=O)=O)cc1	S100A4 MyoIIA 108 (no result: miR-122 sensor)
CCCC#Cc1cnc2c(c1)C(=O)N([C@H](C)CO)C[C@@H](C)[C@H](CN(C)C(=O)C1CCC1)O2	none
C[C@@H]1CN([C@@H](C)CO)C(=O)c2cc(NS(C)(=O)=O)ccc2O[C@H]1CN(C)Cc1ccc(-c2ccccc2)cc1	none
COc1ccc2c(CN3CCCC3)cc(=O)oc2c1	SIRT5 inh 19
COc1cc(/C=C2/NC(=O)NC2=O)cc(Br)c1OCc1ccc(C(=O)O)cc1	SIRT5 inh 15 (no result: miR-122 sensor, E-selectin induc)
O=C(C1CCCCC1)N1C[C@H](n2cc(-c3ccc(F)cc3)nn2)[C@@H](O)C[C@@H]1c1ccccc1	none
NS(=O)(=O)c1ccc(CCNC(=O)CN2CCN(c3ccccc3O)CC2)cc1	FGF22 binding 44.3 (no result: E-selectin induc)
CN1c2ccc(-c3cccc(F)c3)cc2[C@H]2[C@H](CCN2C(=O)C2CC2)[C@H]1CO	miR-122 sensor 100[16.7 µM]
O=C(C[C@H]1C[C@@H]2c3cc(NC(=O)Nc4ccccc4F)ccc3O[C@@H]2[C@H](CO)O1)NCC1CC1	none
CCn1c(Cc2cccs2)nnc1SCC(=O)NC(C)(C)C	FGF22 binding 43 (no result: miR-122 sensor, E-selectin induc)
O=C(Nc1cccc(F)c1)N1C[C@H]2[C@@H](c3ccccc31)[C@@H](CO)N2C(=O)c1cccnc1	none
O=C(C[C@H]1CC[C@@H]2[C@H](COC[C@@H](O)CN2CC2CCCC2)O1)NCC1CC1	none (no result: miR-122 sensor, FGF22 binding)
COc1ccc(N/C(N)=N/c2nc(C)cc(=O)[nH]2)cc1	none (no result: E-selectin induc)
O=C(C[C@@H]1CC[C@@H]2[C@H](COC[C@@H](O)CN2Cc2ccc(Oc3ccccc3)cc2)O1)N1CCCCC1	none
O=C1/C(=C/c2ccccn2)SC(=S)N1CCc1ccccc1	FGF22 binding 1.6 (no result: miR-122 sensor, E-selectin induc)
O=C(C[C@H]1C[C@@H]2c3cc(NS(=O)(=O)c4ccc(F)cc4)ccc3O[C@@H]2[C@@H](CO)O1)NCc1ccccc1	none
C[C@H](CO)N1C[C@H](C)[C@@H](CN(C)S(=O)(=O)c2cn(C)cn2)Oc2ccc(NC(=O)C3CC3)cc2CC1=O	SIRT5 inh 16.4
O=C1N=C(N2CCCC2C(=O)O)S/C1=C\c1ccco1 (centres undefined)	FGF22 binding 43 (no result: E-selectin induc)
Cc1ccc(S(=O)(=O)N(C)C[C@@H]2OCCCC[C@@H](C)Oc3ccc(NS(=O)(=O)c4ccc(F)cc4)cc3C(=O)N([C@@H](C)CO)C[C@H]2C)cc1	SIRT5 inh 20
C[C@@H]1CN([C@H](C)CO)S(=O)(=O)c2ccc(C3=CCCCC3)cc2O[C@H]1CN(C)C(=O)Cc1ccccc1	SIRT5 inh 15.1
COc1ccc(C#Cc2ccc3c(c2)[C@]2(C(=O)N3)[C@H](C(=O)N3CCc4cc(OC)c(OC)cc4C3)[C@H]3C(=O)O[C@H](c4ccccc4)[C@H](c4ccccc4)N3[C@@H]2c2ccc(OCCO)cc2)cc1	none (no result: miR-122 sensor, E-selectin induc)
Cc1c(NC(=O)COC(=O)C23CC4CC(CC(O)(C4)C2)C3)c(=O)n(-c2ccccc2)n1C	FGF22 binding 44 (no result: miR-122 sensor, E-selectin induc)
C[C@@H]1CN([C@@H](C)CO)C(=O)c2cccc(NC(=O)c3ccc(-c4nccs4)cc3)c2O[C@@H]1CN(C)Cc1ccc(C(=O)O)cc1	none
COc1ccc(NC(=O)N2CC3(C2)CN(C(=O)CN2CCOCC2)[C@H](CO)c2[nH]c4cc(OC)ccc4c23)cc1	none (no result: miR-122 sensor)
CCS(=O)(=O)N1CC2(CN(C(=O)CN3CCOCC3)[C@H](CO)c3c2c2ccc(OC)cc2n3C)C1	none (no result: miR-122 sensor)
CCn1cc(C(=O)O)c(=O)c2cnc(N3CCN(C(=S)Nc4ccccc4Cl)CC3)nc21	SIRT5 inh 16
CCN(C[C@H]1N[C@@](C)(C(=O)OC)[C@H]2C(=O)N(C)C(=O)[C@@H]12)C(=O)COC	FGF22 binding 43 (no result: miR-122 sensor, SIRT5 inh)
Cc1ccc(CN2CCC(CO)(CC3CCCCO3)CC2)o1 (centres undefined)	none (no result: miR-122 sensor, E-selectin induc)
C=C1CC(/C=C/c2cc(OC)c(OC)c(OC)c2)OC1=O (centres undefined)	none (no result: miR-122 sensor, E-selectin induc)
COc1ccc(C#Cc2ccc3c(c2)[C@]2(C(=O)N3)[C@H](c3ccc(OCCO)cc3)N3[C@H](c4ccccc4)[C@H](c4ccccc4)OC(=O)[C@H]3[C@@H]2C(=O)N2CCc3cc(OC)c(OC)cc3C2)cc1	SIRT5 inh 15.3 (no result: miR-122 sensor, E-selectin induc)
COc1ccc([Si](C)(C)[C@@H]2[C@@H](CCO)O[C@]3(C(=O)N4c5c(cc(OC)cc53)C(C)=CC4(C)C)[C@H]2C)cc1	SIRT5 inh 15 (no result: miR-122 sensor, E-selectin induc)
CCOC(=O)c1nc(Nc2ccc(N3CCOCC3)cc2)c2ccccc2n1	none (no result: miR-122 sensor)
COCCNC(=O)CCCn1c(=O)c2cc(OC)c(OC)cc2n(CC(=O)c2cccc(OC)c2)c1=O	SIRT5 inh 19
Cc1ccc(S(=O)(=O)Nc2ccc3c(c2)C(=O)N([C@H](C)CO)C[C@H](C)[C@H](CN(C)S(=O)(=O)c2ccc(F)cc2)OCCCC[C@H](C)O3)cc1	SIRT5 inh 17
Cn1nnnc1SCC(=O)Nc1ncc(Cl)cc1Cl	none
COC(c1ccccc1)c1nnc(CCC(=O)N2CCCCCCC2)o1 (centres undefined)	FGF22 binding 44.2 (no result: E-selectin induc)
CC(C)CC#Cc1ccc([C@H]2[C@H]3CN(C(=O)Cc4cccnc4)CC(=O)N3[C@H]2CO)cc1	S100A4 MyoIIA 107 (no result: miR-122 sensor)
NC(=O)/C(=C/c1ccco1)C(N)=S	SIRT5 inh 17 (no result: miR-122 sensor)
O=C(Nc1ccc(F)cc1)N[C@H]1CC[C@H](CCn2cc(-c3ccccc3F)nn2)O[C@@H]1CO	none (no result: miR-122 sensor)
C[C@H](CO)N1C[C@H](C)[C@H](CN(C)C)Oc2c(NS(C)(=O)=O)cccc2C1=O	none
CO[C@@H]1CN(C)C(=O)c2cc(NC(=O)Nc3cccc(Cl)c3)ccc2OC[C@H](C)NC[C@H]1C	none (no result: miR-122 sensor)
COCC#Cc1ccc2c(c1)O[C@H](CN(C)Cc1ccc3c(c1)OCO3)[C@@H](C)CN([C@@H](C)CO)S2(=O)=O	miR-122 sensor 109[16.7 µM]
COCCOC(=O)N1C(=O)[C@@]2(c3ccccc31)[C@H](c1ccccc1OCCO)N1[C@H](c3ccccc3)[C@H](c3ccccc3)OC(=O)[C@H]1[C@@H]2C(N)=O	FGF22 binding 24.0 (no result: miR-122 sensor, E-selectin induc)
CCOC(=O)C1=C(C)N=c2sc(=Cc3ccc(OCC(=O)O)cc3)c(=O)n2C1c1ccc(Cl)cc1 (centres undefined)	SIRT5 inh 21
Cc1cc(NC(=O)c2ccno2)no1	SIRT5 inh 19
